From ChEMBL document CHEMBL1122783, “Synthesis of 2-(2,3-dihydro-2-oxo-1,3,4-oxadiazol-5-yl) benzo heterocycles. A novel series of orally active antiallergic agents” (J Med Chem, 1984)

Experiments:
Rattus norvegicus [1] = species: Rattus norvegicus; test: Concentration required to inhibit antigen-induced release of histamine (AIR) by 50% from rat peritoneal mast cells (RMC) (in vitro); assay type: functional, cell-based; details: Mast cell, read-out: I-50
How it was run: (§1)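 Rat peritoneal mast cells passively sensitized in vitro with rat anti-ovalbumin serum; compounds dissolved in Me2SO (final 0.17%). Antigen-induced and spontaneous (no antigen) histamine release measured after 15-min incubation; released and residual extracted histamine determined fluorometrically on an AutoAnalyzer.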

Rattus norvegicus [2] = species: Rattus norvegicus; test: Concentration required to inhibit antigen-induced release of histamine (AIR) by 50% from rat peritoneal mast cells (RMC) (in vitro); f = Stimulation of AIR; assay type: functional, cell-based; how it was run: as §1
Rattus norvegicus [3] = test: Inhibition of IgE-mediated passive cutaneous anaphylaxis (PCA) by 50% in rat dosed perorally; details: po
Rattus norvegicus [4] = species: Rattus norvegicus; test: Concentration required to inhibit antigen-induced release of histamine (AIR) by 50% from rat peritoneal mast cells (RMC) (in vitro).; assay type: functional, cell-based; how it was run: as §1

Structure (SMILES) | IC50 (Rattus norvegicus [1]) [µM] | ED50 (Rattus norvegicus [3]) [mg/kg] | further results
Cn1c(-c2n[nH]c(O)n2)nc2ccccc21 | – | – | I-50 (Rattus norvegicus [2]): Stimulation of AIR
Oc1nnc(-c2cc3ccccc3o2)o1 | 1.5 | 2 | –
Cn1nc(-c2nc3ccccc3o2)oc1=O | – | – | I50 (Rattus norvegicus [2]): Stimulation of AIR
Oc1n[nH]c(-c2nc3ccccc3o2)n1 | 60 | – | –
Cc1ccc2oc(-c3nnc(O)o3)nc2c1 | 0.4 | 2 | –
Oc1nnc(-c2cc3ccccc3[nH]2)o1 | 33 | – | –
CC(=O)n1nc(-c2nc3ccccc3o2)oc1=O | 1.4 | – | –
CCOC(=O)n1nc(-c2nc3ccccc3n2C)oc1=O | – | – | I-50 (Rattus norvegicus [4]): Stimulation of AIR
CCOC(=O)n1nc(-c2nc3ccccc3o2)oc1=O | – | – | I-50 (Rattus norvegicus [4]): Stimulation of AIR
Cc1cccc2oc(-c3nnc(O)o3)nc12 | 1 | – | –
Oc1nnc(-c2cc3cc(Cl)ccc3[nH]2)o1 | – | 9 | –
CC1=C(c2nnc(O)o2)Cc2ccccc21 | – | > 100 | I-50 (Rattus norvegicus [4]): Stimulation of AIR
O=C([O-])c1cc(=O)c2c(OCC(O)COc3cccc4oc(C(=O)[O-])cc(=O)c34)cccc2o1.[Na+].[Na+] [CROMOLYN SODIUM] | 3 | 6 | –
CCOC(=O)n1nc(-c2nc3cc(C)ccc3n2C)oc1=O | – | – | I-50 (Rattus norvegicus [4]): Stimulation of AIR
CCOC(=O)Cn1nc(-c2nc3ccccc3o2)oc1=O | – | – | I-50 (Rattus norvegicus [4]): Stimulation of AIR
CCOC(=O)n1nc(-c2nc3ccc(C)cc3o2)oc1=O | – | – | I-50 (Rattus norvegicus [4]): Stimulation of AIR
Oc1nnc(-c2nc3ccccc3o2)o1 | 1.2 | 3 | –

Further lines, with some results ahead:

IC50 (Rattus norvegicus [1]) [µM] | Structure (SMILES) | ED50 (Rattus norvegicus [3]) [mg/kg] | further results
1 | CCOC(=O)c1ccc2oc(-c3nnc(O)o3)nc2c1 | – | –
15 | O=C(/C=C/c1ccccc1)n1nc(-c2nc3ccccc3o2)oc1=O | – | –
0.5 | CC(=O)n1nc(-c2nc3ccccc3n2C)oc1=O | – | –
5 | Cc1ccc2nc(-c3nnc(O)o3)oc2c1 | 2 | –
6 | Cc1ccc2c(c1)nc(-c1nnc(O)o1)n2C | 5 | –
0.2 | Oc1nnc(-c2sc3ccccc3c2Cl)o1 | > 125 | –
0.3 | COC(=O)c1cc(OC)c2oc(-c3nnc(O)o3)nc2c1 | 9 | –
0.35 | Oc1nnc(-c2nc3cc(Cl)ccc3o2)o1 | 16 | –
0.9 | Cn1c(-c2nnc(O)o2)nc2ccccc21 | 1 | –
